In ChEMBL document CHEMBL1146749, “The effect of C2-fluoro group on the biological activity of DC-81 and its dimers” (2004):

Experiments:
Nucleic Acid [1] = assay: DNA binding ability by thermal denaturation studies using calf thymus DNA after incubation at 37 degree C for 18 hour; assay type: nucleic-acid assay; conditions: Bos taurus
Nucleic Acid [2] = assay: DNA binding ability by thermal denaturation studies using calf thymus DNA after incubation at 37 degree C for 0 hour; assay type: nucleic-acid assay; conditions: Bos taurus
SR = assay: In vitro cytotoxicity against human leukemia SR cancer cell line; assay type: functional
SW-620 = assay: In vitro cytotoxicity against human colon SW-620 cancer cell line; assay type: functional
NCI-H460 = assay: In vitro anticancer activity was evaluated for the percentage growth of human lung NCI-H460 cell line; assay type: functional
Outline: (§1)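 Each cell line received a single dose of 10^-4 M, and the read-out was percentage growth.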

CCRF-CEM = assay: In vitro cytotoxicity against human leukemia CCRF-CEM cancer cell line; assay type: functional
Hs-578T = assay: In vitro cytotoxicity against human breast Hs 578.T cancer cell line; assay type: functional
SF-268 [3] = assay: In vitro anticancer activity was evaluated for the percentage growth of human (CNS) SF-268 cell line; assay type: functional; outline: as §1
SF-295 = assay: In vitro cytotoxicity against human CNS SF-295 cancer cell line; assay type: functional
Nucleic Acid [4] = assay: DNA binding ability by thermal denaturation studies using calf thymus DNA after incubation at 37 degree C for 36 hour; assay type: nucleic-acid assay; conditions: Bos taurus
Outline: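 Calf thymus DNA 100 µM with PBD 20 µM (1:5 [PBD]:[DNA]) in 10 mM sodium phosphate + 1 mM EDTA, pH 7.00, incubated at 37 °C for 0, 18 or 36 h. Thermal melting measured; ΔTm taken relative to CT-DNA alone, whose Tm is the mean of 10 separate determinations.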

NCI-H522 = assay: In vitro cytotoxicity against human non-small cell lung NCI-H522 cancer cell line; assay type: functional
SF-268 [5] = assay: In vitro cytotoxicity against human CNS SF-268 cancer cell line; assay type: functional
UO-31 = assay: In vitro cytotoxicity against human renal UO-31 cancer cell line; assay type: functional
MCF7 = assay: In vitro anticancer activity was evaluated for the percentage growth of human breast MCF-7 cell line; assay type: functional; outline: as §1

| Compound | ΔTm (Nucleic Acid [1]) [°C] | ΔTm (Nucleic Acid [2]) [°C] | GI50 (SR) [nM] | GI50 (SW-620) [nM] | Growth (NCI-H460) [%] | GI50 (CCRF-CEM) [nM] | GI50 (Hs-578T) [nM] | Growth (SF-268 [3]) [%] | GI50 (SF-295) [nM] | ΔTm (Nucleic Acid [4]) [°C] | GI50 (NCI-H522) [nM] | GI50 (SF-268 [5]) [nM] | GI50 (UO-31) [nM] | Growth (MCF7) [%] |
| --- | --- | --- | --- | --- | --- | --- | --- | --- | --- | --- | --- | --- | --- | --- |
| COc1cc2c(cc1O)N=C[C@@H]1CCCN1C2=O | 0.7 | 0.3 | – | – | – | – | – | – | – | – | – | – | – | – |
| COc1cc2c(cc1OCCCOc1cc3c(cc1OC)C(=O)N1CCC[C@H]1C=N3)N=C[C@@H]1CCCN1C2=O | – | 10.2 | – | – | – | – | – | – | – | – | – | – | – | – |
| COc1cc2c(cc1O)N=C[C@@H]1C[C@H](F)CN1C2=O | 1 | 0.3 | 200 | 1190 | 0 | 300 | 10 | 0 | 320 | 2.2 | 410 | 350 | 170 | 0 |
| COc1cc2c(cc1OCCCCOc1cc3c(cc1OC)C(=O)N1C[C@@H](F)C[C@H]1C=N3)N=C[C@@H]1C[C@H](F)CN1C2=O | 12.3 | 4.6 | – | – | – | – | – | – | – | 13.8 | – | – | – | – |
| COc1cc2c(cc1OCc1ccccc1)N=C[C@@H]1C[C@H](F)CN1C2=O | 2 | 1.1 | < 10 | < 10 | 1 | < 10 | < 10 | 19 | 30 | 2.5 | < 10 | 10 | < 10 | 0 |
| COc1cc2c(cc1O)N=C[C@@H]1C[C@@H](F)CN1C2=O | 1.5 | 0.6 | – | – | – | – | – | – | – | 2.25 | – | – | – | – |
| COc1cc2c(cc1OCCCOc1cc3c(cc1OC)C(=O)N1C[C@@H](F)C[C@H]1C=N3)N=C[C@@H]1C[C@H](F)CN1C2=O | 4.9 | 3.1 | 1540 | 4200 | 0 | – | – | 0 | 1960 | 6.16 | 1880 | 2200 | 2400 | 0 |
| COc1cc2c(cc1OCCCCCOc1cc3c(cc1OC)C(=O)N1C[C@@H](F)C[C@H]1C=N3)N=C[C@@H]1C[C@H](F)CN1C2=O | 16 | 14.2 | < 10 | 20 | 0 | < 10 | < 10 | 0 | < 10 | 17.4 | < 10 | < 10 | < 10 | 0 |
